Laboratory results from ChEMBL document CHEMBL4340554, “Design, synthesis and biological evaluation of novel 4,5-dihydro-[1,2,4]triazolo[4,3-f]pteridine derivatives as potential BRD4 inhibitors” (Bioorg Med Chem, 2019).
Active and inactive are the calls of the source. No cut-off for these calls is given here.

Legend:
[1] = Inhibition of […] BRD4 bromodomain 1 incubated for 60 mins by TR-FRET assay
[2] = system: MV4-11; experiment: Antiproliferative activity against human MV4-11 cells incubated for 72 hrs by CCK-8 assay; format: functional, cell-based; details: MV4-11, 72 h
[3] = system: HL-60; experiment: Antiproliferative activity against human HL60 cells incubated for 72 hrs by CCK-8 assay; format: functional, cell-based; details: HL-60, 72 h
[4] = system: MV4-11; experiment: Induction of apoptosis in human MV4-11 cells assessed as early apoptotic cells level at 5 uM incubated for 24 hrs by Annexin V-FITC and propidium iodide staining based flow cytometry (reference value: 0.8%); format: functional
[5] = system: MV4-11; experiment: Induction of cell cycle arrest in human MV4-11 cells assessed as accumulation at G1 phase incubated for 24 hrs by propidium iodide staining based flow cytometry; format: functional
Method in brief: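 MV4;11 cells, used within two months of culture, grown in IMDM with 10% FBS and 1% penicillin-streptomycin at 37℃ under CO2. Cells were treated with compound for 24 h and then processed with a cell cycle detection kit following the kit protocol. Phase distribution was analysed by flow cytometry.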

[6] = system: MV4-11; experiment: Induction of apoptosis in human MV4-11 cells assessed as early apoptotic cells level at 1 uM incubated for 24 hrs by Annexin V-FITC and propidium iodide staining based flow cytometry (reference value: 0.8%); format: functional
[7] = system: MV4-11; experiment: Induction of apoptosis in human MV4-11 cells assessed as necrotic cells level at 1 uM incubated for 24 hrs by Annexin V-FITC and propidium iodide staining based flow cytometry (reference value: 0.0%); format: functional
[8] = system: MV4-11; experiment: Reduction in c-Myc protein expression in human MV4-11 cells at 1 to 10 uM incubated for 4 hrs Western blotting; format: functional, cell-based
Method in brief: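 MV4;11 leukemia cells (used within two months) were grown in IMDM with 10% FBS and 1% penicillin-streptomycin at 37℃ and 5% CO2. Log-phase cells were cultured 24 h, then treated for 4 h. They were lysed at 4℃ and protein was quantified by BCA. Lysates were run on SDS-PAGE (10% separating, 4% stacking gel) and transferred to PVDF. Membranes were blocked 2 h in 5% milk/TBST, probed overnight at 4℃ with anti-c-myc and anti-β-actin, and given secondary antibody for 2 h.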

[9] = system: MV4-11; experiment: Induction of apoptosis in human MV4-11 cells assessed as late apoptotic cells level at 1 uM incubated for 24 hrs by Annexin V-FITC and propidium iodide staining based flow cytometry (reference value: 1.5%); format: functional
[10] = system: MV4-11; experiment: Induction of apoptosis in human MV4-11 cells assessed as viable cells level at 5 uM incubated for 24 hrs by Annexin V-FITC and propidium iodide staining based flow cytometry (reference value: 97.7%); format: functional
[11] = system: MV4-11; experiment: Induction of apoptosis in human MV4-11 cells assessed as viable cells level at 1 uM incubated for 24 hrs by Annexin V-FITC and propidium iodide staining based flow cytometry (reference value: 97.7%); format: functional
[12] = system: MV4-11; experiment: Induction of apoptosis in human MV4-11 cells assessed as necrotic cells level at 5 uM incubated for 24 hrs by Annexin V-FITC and propidium iodide staining based flow cytometry (reference value: 0.0%); format: functional
[13] = system: MV4-11; experiment: Induction of apoptosis in human MV4-11 cells assessed as late apoptotic cells level at 5 uM incubated for 24 hrs by Annexin V-FITC and propidium iodide staining based flow cytometry (reference value: 1.5%); format: functional

SMILES	IC50 [1] [µM]	IC50 [2] [µM]	IC50 [3] [µM]	further results
Cc1nnc2n1-c1cnc(Nc3ccc(F)cc3)nc1N(C1CCCC1)C2	1.28	> 30	> 30	
Cc1ccc(Nc2ncc3c(n2)N(C2CCCC2)Cc2nnc(C)n2-3)cc1	0.38	7.34	29	
CCCCc1ccc(Nc2ncc3c(n2)N(C2CCCC2)Cc2nnc(C)n2-3)cc1	1.43	> 30	> 30	
Cc1nnc2n1-c1cnc(Nc3ccc(S(C)(=O)=O)cc3)nc1N(C1CCCC1)C2	0.089	1.92	7.85	
COc1cccc(Nc2ncc3c(n2)N(C2CCCC2)Cc2nnc(C)n2-3)c1	0.18	6.74	25.5	
Cc1nnc2n1-c1cnc(Nc3ccccc3)nc1N(C1CCCC1)C2	0.22	5.53	21.4	
Cc1ccccc1Nc1ncc2c(n1)N(C1CCCC1)Cc1nnc(C)n1-2	0.41	8.46	> 30	
Cc1nnc2n1-c1cnc(Nc3cccc(Cl)c3)nc1N(C1CCCC1)C2	1.43	> 30	> 30	
Cc1cccc(Nc2ncc3c(n2)N(C2CCCC2)Cc2nnc(C)n2-3)c1	1.56	> 30	> 30	
Cc1nnc2n1-c1cnc(Nc3ccc(N)cc3)nc1N(C1CCCC1)C2	0.079	1.53	7.16	Activity [4]: 3.8%; Activity [5]: Dose-dependent effect; Activity [6]: 0.5%; Activity [7]: 5.9%; Activity [8]: Active; Activity [9]: 3.9%; Activity [10]: 72.5%; Activity [11]: 89.7%; Activity [12]: 3.4%; Activity [13]: 20.4%
Cc1nnc2n1-c1cnc(Nc3ccc(C(C)(C)C)cc3)nc1N(C1CCCC1)C2	> 30	> 30	> 30	
COc1ccc(Nc2ncc3c(n2)N(C2CCCC2)Cc2nnc(C)n2-3)cc1OC	0.22	6.79	26.7	
Cc1nnc2n1-c1cnc(Nc3ccc(Cl)cc3)nc1N(C1CCCC1)C2	1.54	> 30	> 30	
COc1ccccc1Nc1ncc2c(n1)N(C1CCCC1)Cc1nnc(C)n1-2	0.16	4.17	19.2	
Cc1sc2c(c1C)C(c1ccc(Cl)cc1)=N[C@@H](CC(=O)OC(C)(C)C)c1nnc(C)n1-2	0.066	0.57	2.91	Activity [4]: 2.5%; Activity [5]: Dose-dependent effect; Activity [6]: 0.2%; Activity [7]: 6.1%; Activity [9]: 9.1%; Activity [10]: 61.6%; Activity [11]: 84.5%; Activity [12]: 4%; Activity [13]: 31.9%
Cc1nnc2n1-c1cnc(Nc3ccc([N+](=O)[O-])cc3)nc1N(C1CCCC1)C2	0.54	21.4	> 30	
COc1ccc(Nc2ncc3c(n2)N(C2CCCC2)Cc2nnc(C)n2-3)cc1	0.16	4.84	18.7	
Cc1nnc2n1-c1cnc(Nc3ccccc3[N+](=O)[O-])nc1N(C1CCCC1)C2	0.18	10.7	> 30	
Cc1nnc2n1-c1cnc(Nc3ccc(C(C)C)cc3)nc1N(C1CCCC1)C2	0.86	16.2	> 30	
